Results from ChEMBL document CHEMBL3351470, “Synthesis and Structure-Activity Relationships of α-Amino-γ-lactone Ketolides: A Novel Class of Macrolide Antibiotics” (2014).
Converted amounts (≈) assume the structure as drawn.

Columns and labels:
Type in all cases: functional
[1] = tested on: Streptococcus pyogenes; assay: Antibacterial activity against efflux-resistant Streptococcus pyogenes by agar microdilution method
In short: (§1)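 Agar microdilution MIC following NCCLS standards; strains taken from the Pliva Research Institute culture collection. Panel grouped by phenotype: erythromycin-susceptible, inducibly MLS-resistant (iMLS), constitutively MLSB-resistant and efflux-resistant (M). Azithromycin, telithromycin and cethromycin tested alongside as references. MIC reported in μg/mL.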

[2] = tested on: Streptococcus pneumoniae; assay: Antibacterial activity against macrolide lincosamide- streptogramin B inducibly-resistant Streptococcus pneumoniae by agar microdilution method; in short: as §1
[3] = tested on: Staphylococcus aureus; assay: Antibacterial activity against macrolide lincosamide- streptogramin B-resistant Staphylococcus aureus by agar microdilution method; in short: as §1
[4] = tested on: Streptococcus pyogenes; assay: Antibacterial activity against macrolide lincosamide- streptogramin B inducibly-resistant Streptococcus pyogenes by agar microdilution method; in short: as §1
[5] = tested on: Staphylococcus aureus; assay: Antibacterial activity against erythromycin-susceptible Staphylococcus aureus by agar microdilution method
In short: (§2)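 Strains from an in-house culture collection (Pliva Research Institute). MIC determined by agar microdilution following NCCLS standards and reported in μg/mL. Erythromycin-susceptible strains are listed as Ery-S; the panel also includes inducibly resistant (iMLS), constitutively resistant (MLSB) and efflux-resistant (M) strains.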

[6] = tested on: Streptococcus pneumoniae; assay: Antibacterial activity against efflux-resistant Streptococcus pneumoniae by agar microdilution method; in short: as §1
[7] = tested on: Streptococcus pneumoniae; assay: Antibacterial activity against erythromycin-susceptible Streptococcus pneumoniae by agar microdilution method; in short: as §2
[8] = tested on: Staphylococcus aureus; assay: Antibacterial activity against macrolide lincosamide- streptogramin B inducibly-resistant Staphylococcus aureus by agar microdilution method; in short: as §1
[9] = tested on: Streptococcus pyogenes; assay: Antibacterial activity against erythromycin-susceptible Streptococcus pyogenes by agar microdilution method; in short: as §2
[10] = tested on: Haemophilus influenzae; assay: Antibacterial activity against Haemophilus influenzae by agar microdilution method; in short: as §2

CC[C@H]1OC(=O)[C@H](C)C(=O)[C@H](C)[C@@H](O[C@@H]2O[C@H](C)C[C@H](N(C)C)[C@H]2O)[C@](C)(OC)C[C@@H](C)C(=O)[C@H](C)[C@H]2C(NC(=O)/C=C/CCc3cnc4ccccc4c3)C(=O)O[C@@]21C (stereo not given in full)
MIC [1]: 4 µg/mL (≈ 4.78 µM) | MIC [2]: 8 µg/mL (≈ 9.57 µM) | MIC [3]: > 64 µg/mL | MIC [4]: 8 µg/mL (≈ 9.57 µM) | MIC [5]: 2 µg/mL (≈ 2.39 µM) | MIC [6]: 1 µg/mL (≈ 1.2 µM) | MIC [7]: ≤ 0.125 µg/mL | MIC [8]: 2 µg/mL (≈ 2.39 µM) | MIC [9]: ≤ 0.125 µg/mL | MIC [10]: 8 µg/mL (≈ 9.57 µM)

CC[C@H]1OC(=O)[C@H](C)C(=O)[C@H](C)[C@@H](O[C@@H]2O[C@H](C)C[C@H](N(C)C)[C@H]2O)[C@](C)(OC)C[C@@H](C)C(=O)[C@H](C)[C@H]2C(NC(=O)CCc3cccnc3)C(=O)O[C@@]21C (stereo not given in full)
MIC [1]: 2 µg/mL (≈ 2.63 µM) | MIC [2]: 4 µg/mL (≈ 5.26 µM) | MIC [3]: > 64 µg/mL | MIC [4]: 4 µg/mL (≈ 5.26 µM) | MIC [5]: 2 µg/mL (≈ 2.63 µM) | MIC [6]: 2 µg/mL (≈ 2.63 µM) | MIC [7]: ≤ 0.125 µg/mL | MIC [8]: 4 µg/mL (≈ 5.26 µM) | MIC [9]: ≤ 0.125 µg/mL | MIC [10]: 8 µg/mL (≈ 10.5 µM)
